Data set [1] can be described thus: Cytotoxicity against C57BL/6 mouse spleen cell assessed as cell death at 7.8 to 500 uM after 24 hrs by propidium iodide staining based flow cytometry. It counts as tissue-based. In outline:
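Spleen cells from C57BL/6 mice were dissociated, red cells lysed for 5 min (0.17 M Tris-HCl pH 7.5 : 0.16 M NH4Cl, 1:9), and cells grown in RPMI 1640 with 10% FBS and antibiotics at 5×10^5 cells/well with compounds for 24 h at 37 °C. The positive control was 0.5% Tween 20. Dead cells were stained with 10 µg/mL propidium iodide and counted by flow cytometry. Three independent experiments were run in duplicate.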

The test system of data set [2] is Trypanosoma cruzi. Description: Antitrypanosomal activity against amastigote form of Trypanosoma cruzi Tulahuen infected in african green monkey Vero cells assessed as decrease in number of intracellular parasites treated after removal of parasite on cell supernatant following 12 hrs of infection measured after 24 hrs by Giemsa staining based optical microscopy. The format is functional, organism-based. The essentials:
(§1)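 Vero cells plated at 2×10^4/well on 8-well chamber slides; after 12 h infected with 2×10^5 trypomastigotes/well for 12 h, washed with PBS, then compound added for 24 h at 37 °C. Giemsa-stained, parasites per cell counted by light microscopy in at least 200 cells/well. Two independent experiments, each in triplicate.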

Data set [3] deals with Trypanosoma cruzi. Description: Antitrypanosomal activity against trypomastigote form of Trypanosoma cruzi Tulahuen expressing beta galactosidase infected in rhesus monkey LLC-MK2 cells assessed as inhibition of parasite viability treated at 24 hrs post-infection measured after 4 days by CPRG based colorimetric assay. It counts as functional, organism-based. In outline:
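LLC-MK2 cells at 2×10^3/well in phenol red-free RPMI, grown 24 h, infected with 1×10^4 Tulahuen-lacZ trypomastigotes. Compound added 24 h later at 0.5–0.0035 mM (8 concentrations). After 4 days, PBS with 0.5% Triton X-100 and 100 μM CPRG added; 4 h at 37 °C, absorbance 570 nm. IC50 from three independent experiments, each in duplicate.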

Data set [4] can be described thus: Inhibition of C-terminal truncated recombinant Trypanosoma cruzi trans-sialidase assessed as decrease in substrate MuNANA hydrolysis at 1 mM preincubated with enzyme for 10 mins prior to substrate addition measured after 10 mins by continuous fluorimetric assay. The essentials:
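His-tagged 70 kDa recombinant enzyme retaining the catalytic N-terminal domain. Run in triplicate in phosphate buffer pH 7.4; enzyme and inhibitor (25 µL of 4.0 mM solution) preincubated 10 min at 26 °C. MuNANA then added to 0.1 mM final; fluorescence of released Mu read after 10 min (ex 360/em 460 nm). %I = 100×(1−Vi/V0); pyridoxal phosphate as control.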

A short description of data set [5]: Inhibition of C-terminal truncated recombinant Trypanosoma cruzi trans-sialidase assessed as decrease in substrate MuNANA hydrolysis preincubated with enzyme for 10 mins prior to substrate addition measured after 10 mins by continuous fluorimetric assay.
Data set [6] concerns Trypanosoma cruzi. Description: Antitrypanosomal activity against amastigote form of Trypanosoma cruzi Tulahuen infected in african green monkey Vero cells assessed as decrease in number of intracellular parasites at 0.06 to 0.5 mM treated after removal of parasite on cell supernatant following 12 hrs of infection measured after 24 hrs by Giemsa staining based optical microscopy. It counts as functional, organism-based. In outline: as §1

The structures appear in SMILES notation. The source made the active and inactive calls. The calls are words filed in the database; no cut-off is given here.

In general, IC50 refers to the concentration that gives 50% inhibition. One may read the inhibition as the relative decrease from the control value, in per cent. Turning to `CC(=O)N[C@H]1[C@@H](O[C@H](C)[C@@H]2NC(=O)[C@H](CC(=O)O)NC2=O)O[C@H](CO)[C@H](O)[C@@H]1O`, the Activity result is “Non-toxic” in data set [1] and “Dose-dependent effect” with Trypanosoma cruzi [2]. Besides, in the data set on Trypanosoma cruzi [3], the IC50 turned out to be 124 µM. In addition, the inhibition in data set [4] is 13%.

For `CC(=O)N[C@H]1[C@@H](O[C@H](C)[C@H](N)C(=O)O)O[C@H](CO)[C@H](O)[C@@H]1O`, the Activity result in data set [1] is on record as “Non-toxic”. For the same compound, the results for the half-inhibitory concentration (IC50) (with Trypanosoma cruzi [3]; in data set [5]) were > 500 µM and 320 µM, respectively. Also, the inhibition in data set [4] was determined as 79%.

Regarding `CC(=O)N[C@H]1[C@@H](OC[C@@H]2NC(=O)[C@H](CC(=O)O)NC2=O)O[C@H](CO)[C@H](O)[C@@H]1O`, the Activity result in data set [1] was “Non-toxic”. For the same compound, the IC50 in the data set on Trypanosoma cruzi [3] was 282 µM. Moreover, the inhibition in data set [4] came out at 25%.

As for `CC(=O)N[C@H]1[C@@H](OC[C@H](N)C(=O)O)O[C@H](CO)[C@H](O)[C@@H]1O`, in data set [1], the Activity entry is “Non-toxic”. Further, the IC50 in the data set with Trypanosoma cruzi [3] was > 500 µM. Besides, in data set [4], the inhibition is 57%.

On to `O=C(Cn1ccnc1[N+](=O)[O-])NCc1ccccc1` [BENZNIDAZOLE], for which the result in the data set with Trypanosoma cruzi [6] was Active. Moreover, the IC50 in the data set on Trypanosoma cruzi [3] came to 30 µM.

The values above are taken from ChEMBL document CHEMBL2346576, “α-Selective glycosylation affords mucin-related GalNAc amino acids and diketopiperazines active on Trypanosoma cruzi” (Bioorg Med Chem, 2013).
